Active and inactive are the calls of the source.
Experiments:
Format in all cases: cell-based
[1] = molecular target: T1, Antigen-presenting glycoprotein CD1d (Homo sapiens) (UniProt P15813); test: Induction of CD1D-mediated IL-13 production in human iNKT cells expressing CD4 at 400 nM after 18 hrs by ELISA
T1 sequence (whole entry): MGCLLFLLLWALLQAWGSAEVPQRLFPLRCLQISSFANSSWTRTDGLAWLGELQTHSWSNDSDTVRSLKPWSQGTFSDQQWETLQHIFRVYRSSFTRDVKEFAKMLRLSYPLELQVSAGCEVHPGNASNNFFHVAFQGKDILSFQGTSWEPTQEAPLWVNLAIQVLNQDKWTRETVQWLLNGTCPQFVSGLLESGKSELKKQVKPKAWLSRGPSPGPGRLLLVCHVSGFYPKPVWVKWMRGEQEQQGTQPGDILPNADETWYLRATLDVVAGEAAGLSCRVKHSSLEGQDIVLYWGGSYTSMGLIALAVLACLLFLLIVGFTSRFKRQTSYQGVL
How it was run: (§1)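 CD4⁺ human iNKT clone HDD11 with CD1d-transfected HeLa cells as APC, in RPMI-1640 plus 10% FBS. 2.5 × 10⁴ HeLa cells were pulsed with glycolipid for 18 h at 37 °C, washed, then given fresh glycolipid-free medium with 2.5 × 10⁴ iNKT cells. Supernatants were taken after a further 18 h at 37 °C, and cytokine was measured by capture ELISA.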

[2] = molecular target: T1, Antigen-presenting glycoprotein CD1d (Homo sapiens); test: Induction of CD1D-mediated IL-13 production in human iNKT cells expressing CD4 at 25 nM after 18 hrs by ELISA; how it was run: as §1
[3] = molecular target: T1, Antigen-presenting glycoprotein CD1d (Homo sapiens); test: Induction of CD1D-mediated IL-4 production in human iNKT cells expressing CD4 at 25 nM after 18 hrs by ELISA; how it was run: as §1
[4] = molecular target: T1, Antigen-presenting glycoprotein CD1d (Homo sapiens); test: Induction of CD1D-mediated IFN-gamma production in human iNKT cells expressing CD4 at 25 nM after 18 hrs by ELISA; how it was run: as §1
[5] = molecular target: T1, Antigen-presenting glycoprotein CD1d (Homo sapiens); test: Induction of CD1D-mediated IL-13 production in human iNKT cells expressing CD4 at 25 to 400 nM after 18 hrs by ELISA; how it was run: as §1
[6] = molecular target: T1, Antigen-presenting glycoprotein CD1d (Homo sapiens); test: Induction of CD1D-mediated IL-4 production in human iNKT cells expressing CD4 at 25 to 400 nM after 18 hrs by ELISA; how it was run: as §1
[7] = molecular target: T1, Antigen-presenting glycoprotein CD1d (Homo sapiens); test: Induction of CD1D-mediated IFN-gamma production in human iNKT cells expressing CD4 at 25 to 400 nM after 18 hrs by ELISA; how it was run: as §1

Measured: Activity

CCCCCCCCCCCCCCC[C@H](O)[C@H](CO[C@H]1O[C@H](CO)[C@H](O)[C@H](O)[C@H]1O)NC(=O)CCCCCCCCCc1ccccc1
active: [1] | [2] | [3] | [4]

CCCCCCCCCCCCCCCCCCCCCCCCCC(=O)N[C@@H](CO[C@H]1O[C@H](CO)[C@H](O)[C@H](O)[C@H]1O)[C@H](O)[C@H](O)CCCc1ccccc1
active: [1] | [5] | [6] | [7]

CCCCCCCCCCCCCC[C@H](O)[C@H](O)[C@H](CO[C@H]1O[C@H](CO)[C@H](O)[C@H](O)[C@H]1O)NC(=O)CCCCCc1ccccc1
active: [1] | [2] | [3] | [4]

CCCCCCCCCCCCCCCCCCCCCCCCCC(=O)N[C@@H](CO[C@H]1O[C@H](CO)[C@H](O)[C@H](O)[C@H]1O)[C@H](O)[C@H](O)CCCCCCCCCCCCCC
active: [1]

CCCCCCCCCCCCCCCC[C@H](CO[C@H]1O[C@H](CO)[C@H](O)[C@H](O)[C@H]1O)NC(=O)CCCCCCCCCc1ccccc1
active: [1] | [5] | [6] | [7]

CCCCCCCCCCCCCCCCCCCCCCCCCC(=O)N[C@@H](CO[C@H]1O[C@H](CO)[C@H](O)[C@H](O)[C@H]1O)[C@H](O)[C@@H](O)CCCc1ccccc1
active: [1] | [2] | [3] | [4]

CCCCCCCCCCCCCCCCCCCCCCCCCC(=O)N[C@@H](CO[C@H]1O[C@H](CO)[C@H](O)[C@H](O)[C@H]1O)[C@@H](O)CCCCCCCCCCCCCCC
active: [1] | [2] | [3] | [4]

CCCCCCCCCCCCCCCCCCCCCCCCCC(=O)N[C@H](CCCCCCCCCCCCCCCC)CO[C@H]1O[C@H](CO)[C@H](O)[C@H](O)[C@H]1O
active: [1] | [2] | [3] | [4]
